Active and inactive are the calls of the source. No cut-off for these calls is given here.
Legend:
HeLa [1] = test: Acetylation of H3 in HeLa cells expressing H2B-EYFP upto 200 uM; type: functional, cell-based; conditions: Homo sapiens
Summary of the method: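 H2B-EYFP HeLa cells in 10% FCS-DMEM were treated with various compound concentrations up to 200 µM, then immunostained with anti-acetyl-H3 antibodies. H2B-EYFP fluorescence served as an internal control for protein expression.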

[2] = biological target: T1, Histone acetyltransferase p300 (Homo sapiens, UniProt Q09472); test: Activity of GST-p300 HAT assessed as HAT activity at 21 uM
T1 sequence (Q09472 whole entry): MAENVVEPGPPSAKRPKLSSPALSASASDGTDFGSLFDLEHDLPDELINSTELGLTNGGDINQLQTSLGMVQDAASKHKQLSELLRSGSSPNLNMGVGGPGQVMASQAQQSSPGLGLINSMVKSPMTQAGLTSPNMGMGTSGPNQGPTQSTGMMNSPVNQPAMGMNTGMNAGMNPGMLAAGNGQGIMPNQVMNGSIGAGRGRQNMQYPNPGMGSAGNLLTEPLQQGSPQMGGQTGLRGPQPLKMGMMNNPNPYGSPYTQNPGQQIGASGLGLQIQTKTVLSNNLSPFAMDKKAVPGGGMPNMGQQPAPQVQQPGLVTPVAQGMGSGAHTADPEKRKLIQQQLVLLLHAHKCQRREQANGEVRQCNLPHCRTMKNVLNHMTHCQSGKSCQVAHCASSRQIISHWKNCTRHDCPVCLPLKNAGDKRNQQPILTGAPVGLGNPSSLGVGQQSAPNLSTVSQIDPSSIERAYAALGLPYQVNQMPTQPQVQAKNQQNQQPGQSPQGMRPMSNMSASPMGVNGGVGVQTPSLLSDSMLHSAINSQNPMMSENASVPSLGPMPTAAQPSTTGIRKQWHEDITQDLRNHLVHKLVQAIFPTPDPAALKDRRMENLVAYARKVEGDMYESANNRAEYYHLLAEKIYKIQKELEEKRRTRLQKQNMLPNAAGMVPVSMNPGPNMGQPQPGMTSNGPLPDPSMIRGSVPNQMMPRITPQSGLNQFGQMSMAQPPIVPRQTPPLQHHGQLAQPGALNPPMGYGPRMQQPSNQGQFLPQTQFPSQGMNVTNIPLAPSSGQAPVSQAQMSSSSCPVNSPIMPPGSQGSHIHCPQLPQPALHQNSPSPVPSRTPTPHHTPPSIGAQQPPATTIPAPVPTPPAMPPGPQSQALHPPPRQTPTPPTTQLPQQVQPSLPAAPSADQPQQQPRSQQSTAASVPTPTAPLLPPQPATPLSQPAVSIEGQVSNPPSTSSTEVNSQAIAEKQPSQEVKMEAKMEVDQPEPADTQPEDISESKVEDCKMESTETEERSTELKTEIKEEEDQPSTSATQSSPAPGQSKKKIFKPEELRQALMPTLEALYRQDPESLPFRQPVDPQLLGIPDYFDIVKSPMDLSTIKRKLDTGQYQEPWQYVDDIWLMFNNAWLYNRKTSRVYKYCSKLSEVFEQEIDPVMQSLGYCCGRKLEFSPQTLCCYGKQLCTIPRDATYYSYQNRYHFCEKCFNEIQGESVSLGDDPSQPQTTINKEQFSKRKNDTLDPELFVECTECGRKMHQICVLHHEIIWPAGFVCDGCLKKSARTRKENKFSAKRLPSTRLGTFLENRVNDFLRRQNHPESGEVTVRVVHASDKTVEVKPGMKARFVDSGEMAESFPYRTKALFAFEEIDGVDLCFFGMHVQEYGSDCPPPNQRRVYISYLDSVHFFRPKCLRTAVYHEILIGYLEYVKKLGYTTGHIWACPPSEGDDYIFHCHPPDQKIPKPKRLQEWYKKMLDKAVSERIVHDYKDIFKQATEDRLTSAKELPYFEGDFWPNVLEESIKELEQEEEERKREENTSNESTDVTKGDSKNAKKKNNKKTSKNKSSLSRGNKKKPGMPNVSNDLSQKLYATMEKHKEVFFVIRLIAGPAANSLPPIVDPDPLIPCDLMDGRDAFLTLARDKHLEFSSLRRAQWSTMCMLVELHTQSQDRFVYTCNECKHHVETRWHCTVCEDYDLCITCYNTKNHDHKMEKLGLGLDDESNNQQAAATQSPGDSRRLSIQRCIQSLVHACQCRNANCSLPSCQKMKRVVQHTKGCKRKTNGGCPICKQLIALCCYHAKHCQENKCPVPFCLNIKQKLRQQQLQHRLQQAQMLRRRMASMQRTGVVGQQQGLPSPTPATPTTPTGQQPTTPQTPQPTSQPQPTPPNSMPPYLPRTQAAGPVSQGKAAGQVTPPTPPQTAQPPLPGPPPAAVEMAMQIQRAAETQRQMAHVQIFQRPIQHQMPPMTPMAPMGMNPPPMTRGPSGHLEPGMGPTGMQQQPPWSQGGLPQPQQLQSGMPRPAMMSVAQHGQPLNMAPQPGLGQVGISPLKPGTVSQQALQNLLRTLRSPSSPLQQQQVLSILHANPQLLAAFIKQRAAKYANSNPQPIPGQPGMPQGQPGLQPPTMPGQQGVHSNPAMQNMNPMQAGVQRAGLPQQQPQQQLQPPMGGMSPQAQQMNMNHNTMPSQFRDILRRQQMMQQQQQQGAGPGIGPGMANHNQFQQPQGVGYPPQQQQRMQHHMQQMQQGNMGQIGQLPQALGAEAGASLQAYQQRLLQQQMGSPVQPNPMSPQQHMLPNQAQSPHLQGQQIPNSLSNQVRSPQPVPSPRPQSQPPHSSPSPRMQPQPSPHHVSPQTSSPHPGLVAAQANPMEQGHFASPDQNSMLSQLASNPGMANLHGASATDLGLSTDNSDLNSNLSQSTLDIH
Summary of the method: (§1)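 The same in vitro HAT assay was run with equal molar amounts of p300, PCAF and GCN5, each with a test compound at 5 or 21 µM. Acetylation was quantified by densitometry and expressed as percent variation from the DMSO-treated sample. Values are the mean of three independent experiments ± standard error.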

[3] = biological target: T1, Histone acetyltransferase p300; test: Inhibition of GST-p300 HAT assessed as histone acetylation
Summary of the method: (§2)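 Recombinant histones H1, H2A, H2B, H3 and H4 were acetylated in vitro by the p300 HAT domain. Acetylated histones were detected by gel autoradiography, with Coomassie staining for total histone. IC50 was taken from densitometric dose–response curves, as the mean of at least three separate experiments.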

[4] = biological target: Histone acetyltransferase KAT2A (Homo sapiens) (UniProt Q92830); test: Activity of GST-GCN5 assessed as HAT activity at 21 uM; summary of the method: as §1
Chain of Histone acetyltransferase KAT2A (Homo sapiens) (Q92830 2-837 limits assumed): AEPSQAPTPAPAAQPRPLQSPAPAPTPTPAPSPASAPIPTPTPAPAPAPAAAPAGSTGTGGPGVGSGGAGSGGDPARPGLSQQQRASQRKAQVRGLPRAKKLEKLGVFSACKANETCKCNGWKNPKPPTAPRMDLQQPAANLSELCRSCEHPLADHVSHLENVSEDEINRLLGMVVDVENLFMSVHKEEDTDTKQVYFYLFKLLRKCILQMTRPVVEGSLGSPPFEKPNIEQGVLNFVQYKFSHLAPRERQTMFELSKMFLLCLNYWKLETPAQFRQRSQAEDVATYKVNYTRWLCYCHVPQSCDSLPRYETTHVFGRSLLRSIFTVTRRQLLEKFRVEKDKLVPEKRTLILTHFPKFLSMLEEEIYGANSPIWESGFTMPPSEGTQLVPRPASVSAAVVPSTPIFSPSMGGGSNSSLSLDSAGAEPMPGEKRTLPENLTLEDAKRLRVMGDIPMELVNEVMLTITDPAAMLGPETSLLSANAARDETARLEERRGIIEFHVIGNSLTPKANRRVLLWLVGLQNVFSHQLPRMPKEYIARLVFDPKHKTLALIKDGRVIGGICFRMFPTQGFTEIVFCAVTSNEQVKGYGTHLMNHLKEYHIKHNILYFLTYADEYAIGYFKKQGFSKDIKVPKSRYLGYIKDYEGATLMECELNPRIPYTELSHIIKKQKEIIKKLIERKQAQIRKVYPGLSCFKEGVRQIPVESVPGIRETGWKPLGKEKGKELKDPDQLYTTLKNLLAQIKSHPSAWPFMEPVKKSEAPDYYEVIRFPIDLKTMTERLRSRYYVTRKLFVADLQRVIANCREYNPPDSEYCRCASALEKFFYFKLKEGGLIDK

[5] = biological target: Histone acetyltransferase KAT2B (Homo sapiens) (UniProt Q92831); test: Activity of GST-PCAF assessed as HAT activity at 21 uM; summary of the method: as §1
Chain of Histone acetyltransferase KAT2B (Homo sapiens) (Q92831 whole entry, looked up): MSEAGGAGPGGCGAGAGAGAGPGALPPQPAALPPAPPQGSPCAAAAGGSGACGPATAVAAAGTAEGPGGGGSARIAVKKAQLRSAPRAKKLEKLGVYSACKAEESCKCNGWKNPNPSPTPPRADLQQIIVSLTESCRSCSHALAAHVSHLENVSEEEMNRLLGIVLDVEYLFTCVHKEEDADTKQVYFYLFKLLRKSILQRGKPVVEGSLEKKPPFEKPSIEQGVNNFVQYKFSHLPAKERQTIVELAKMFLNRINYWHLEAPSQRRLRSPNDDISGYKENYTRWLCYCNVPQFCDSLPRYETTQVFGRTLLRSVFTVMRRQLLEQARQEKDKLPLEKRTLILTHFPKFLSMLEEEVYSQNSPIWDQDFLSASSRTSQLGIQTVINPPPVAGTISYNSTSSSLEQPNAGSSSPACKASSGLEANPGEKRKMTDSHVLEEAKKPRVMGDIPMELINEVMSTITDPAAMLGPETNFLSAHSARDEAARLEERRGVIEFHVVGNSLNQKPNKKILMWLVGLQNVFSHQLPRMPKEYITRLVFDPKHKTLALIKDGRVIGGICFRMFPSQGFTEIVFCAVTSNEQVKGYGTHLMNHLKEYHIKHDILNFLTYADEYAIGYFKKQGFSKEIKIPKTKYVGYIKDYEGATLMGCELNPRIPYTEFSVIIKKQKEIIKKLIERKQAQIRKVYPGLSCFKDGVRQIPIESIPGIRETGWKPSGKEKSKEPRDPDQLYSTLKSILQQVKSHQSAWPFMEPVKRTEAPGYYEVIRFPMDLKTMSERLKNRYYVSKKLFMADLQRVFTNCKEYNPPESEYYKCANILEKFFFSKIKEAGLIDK

[6] = biological target: T1, Histone acetyltransferase p300; test: Inhibition of GST-p300 HAT expressed in bacteria assessed as histone acetylation
Summary of the method: as §2, with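 “domain. Compounds were tested at 25–400 µM, or from 0.19 µM for one compound.” for “domain.”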

[7] = biological target: T1, Histone acetyltransferase p300; test: Inhibition of full length GST-p300 expressed in Sf9 cells assessed as histone acetylation
HeLa [8] = test: Cytotoxicity in HeLa cells expressing H2B-EYFP above 20 uM; type: functional, cell-based; conditions: Homo sapiens, in the assay text read “above 40 uM” for “above 20 uM”
Summary of the method: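 Cell toxicity in compound-treated H2B-EYFP HeLa cells was scored as decreased H2B-EYFP fluorescence.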

[9] = biological target: T1, Histone acetyltransferase p300; test: Activity of GST-p300 HAT assessed as HAT activity at 5 uM; summary of the method: as §1
[10] = biological target: Histone acetyltransferase KAT2A (Homo sapiens) (UniProt Q92830); test: Activity of GST-GCN5 assessed as HAT activity at 5 uM; summary of the method: as §1
HeLa [11] = test: Reduction of acetylation in HeLa cells expressing H2B-EYFP at 40 uM; type: functional, Homo sapiens; parameters: scale not given: the % may be the effect or the level left
Summary of the method: (§3)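 HeLa cells stably expressing H2B-EYFP were grown in 10% FCS-DMEM and treated with 20 or 40 µM compound or DMSO. Cells were then immunostained for acetyl-H3. Mean anti-acetyl-H3 fluorescence was normalized to H2B-EYFP fluorescence in the same cells and expressed as percent inhibition versus DMSO. Each of three independent experiments analyzed 150 cells; mean and standard error are reported.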

HeLa [12] = test: Reduction of acetylation in HeLa cells expressing H2B-EYFP at 20 uM; type: functional, Homo sapiens; parameters: scale not given: the % may be the effect or the level left; summary of the method: as §3

O=C(/C=C(O)/C=C/c1ccc(O)c(C(=O)O)c1)/C=C/c1ccc(O)c(C(=O)O)c1
Activity (HeLa [1]): inactive
Activity [2]: 50%
IC50 [3]: 21 µM
Activity [4]: 38%
Activity [5]: 68%

COc1cc(/C=C/C(=O)CC(=O)/C=C/c2ccc(O)c(OC)c2)ccc1O
Activity [6]: inactive
Activity [7]: inactive

O=C1/C(=C/c2ccc(O)c(O)c2)CCC/C1=C\c1ccc(O)c(O)c1
IC50 [3]: 233 µM

O=C(/C=C(O)/C=C/c1ccc(O)c(Br)c1)/C=C/c1ccc(O)c(Br)c1
IC50 [3]: 33 µM

O=C1/C(=C/c2ccc(O)c(Br)c2)CCC/C1=C\c1ccc(O)c(Br)c1
Activity (HeLa [8]): Active
IC50 [3]: 5 µM
Activity [9]: 50%
Activity [10]: 70%
Activity (HeLa [11]): > 50%
Activity (HeLa [12]): 30%

O=C1/C(=C/c2ccc(O)c(C(=O)O)c2)CCC/C1=C\c1ccc(O)c(C(=O)O)c1
IC50 [3]: 168 µM

COc1cc(/C=C2\CCC/C(=C\c3ccc(O)c(OC)c3)C2=O)ccc1O [CYCLOVALONE]
IC50 [3]: 111 µM

O=C(/C=C(O)/C=C/c1ccc(O)c(O)c1)/C=C/c1ccc(O)c(O)c1
IC50 [3]: 46 µM
